Screening results (PubChem)
Compounds with a hit are over-represented: about 2.8% of the library has one in this group of screens.
PAFAH1B3 inh = blocks human PAF acetylhydrolase 1B catalytic subunit 3; recombinant PAFAH1B3, FP-rhodamine probe, fluorescence polarization; 0.28% of 340,000 active; Q15102; inhibition, % at 3.39 µM;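 active means inhibition above the screen-wide average of all tested compounds plus 3 SD, cut at about 25% in these data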
PAFAH2 FP inh = inhibitors of human PAFAH2. Q99487. recombinant PAFAH2, FP-rhodamine activity probe, fluorescence polarization. inhibition, % at 3.39 µM. 0.99% of 340,000 active. AID 492956;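 active means inhibition above the mean over all tested compounds plus 3 SD, cut at about 30% in these data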;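 further: inhibitors block probe labeling of enzyme so polarization drops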
PAFAH1B2 FP inh = inhibitors of human PAFAH1B2. P68402. recombinant PAFAH1B2, FP-rhodamine activity probe, fluorescence polarization. inhibition, % at 3.39 µM. 1.2% of 340,000 active. AID 492953;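 active means inhibition above the mean of all tested compounds plus 3 SD, cut at about 24% in these data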
Target sequence (P68402 whole entry, looked up): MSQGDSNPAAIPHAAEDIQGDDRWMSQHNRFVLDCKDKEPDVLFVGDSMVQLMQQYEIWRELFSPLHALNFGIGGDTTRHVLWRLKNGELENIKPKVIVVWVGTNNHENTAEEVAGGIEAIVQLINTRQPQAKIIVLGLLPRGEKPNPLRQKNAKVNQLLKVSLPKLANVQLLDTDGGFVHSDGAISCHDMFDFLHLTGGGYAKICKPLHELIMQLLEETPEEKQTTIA
ASAP1 GAP inh = ASAP1 ArfGAP inhibition; ASAP1-stimulated ARF1 GTP hydrolysis, GDP FP detection; 0.19% of 360,000 active; AID 624377; inhibition, % at 16.5 µM; in the data active means inhibition above about 25%
ARFGAP1 inhibitor = inhibitors of rat ARFGAP1. Arfgap1-stimulated ARF1 GTP hydrolysis, GDP FP detection. 0.26% of 360,000 active. AID 651572. inhibition, % at 16.5 µM;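 active means inhibition above a per-plate limit, mean inhibition of low control wells plus 3 SD, cut at about 25% in these data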
Target sequence (Q62848 1-136 limits assumed): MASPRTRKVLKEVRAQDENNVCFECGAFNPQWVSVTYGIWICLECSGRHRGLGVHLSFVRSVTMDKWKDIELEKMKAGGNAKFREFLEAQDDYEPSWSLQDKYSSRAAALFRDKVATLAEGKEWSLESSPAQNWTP
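material = rat Arfgap1 catalytic domain, aa 1-136 | also added = human ARF1(Δ1-17)-GTP substrate | compound dosing = one concentration, 16.5 µM, DMSO 1.26% | times = GTP hydrolysis reaction 2 h at 25 °C | measured by = FP, GDP Alexa 633 tracer displaced from anti-GDP antibody, 620/688 nm | evaluation = percent inhibition of Arfgap1-stimulated GTP hydrolysis | replication = single well per compound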
pPAFAH inh = inhibitors of human plasma PAF acetylhydrolase (pPAFAH); Q13093; 1.5% of 330,000 active; AID 463082; recombinant pPAFAH, FP-rhodamine probe fluorescence polarization; inhibition, % at 3.39 µM;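 active means inhibition above the mean inhibition across the screen plus 3 SD, cut at about 25% in these data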;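 further: inhibitors block binding of the rhodamine activity-based probe so polarization drops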
PAFAH2 FP conf = PAFAH2 (human) inhibition, confirmed | inhibition, % at 3.39 µM | recombinant PAFAH2, FP-rhodamine activity probe, fluorescence polarization | 65% of 2,300 active | shares compounds with PAFAH2 FP inh | AID 493030;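 active means mean inhibition over three repeats above a set limit taken from the earlier primary screen, cut at about 30% in these data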;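 further: inhibitor blocks binding of rhodamine activity probe so polarization falls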
Numbers stand for hits; . = inactive; / = not tested or not shown.

SMILES	PAFAH1B3 inh	PAFAH2 FP inh	PAFAH1B2 FP inh	ASAP1 GAP inh	ARFGAP1 inhibitor	pPAFAH inh	PAFAH2 FP conf
Cc1ccc(C(=O)OCC(=O)NC2CCCC2)cc1C	.	86.6	.	.	.	.	82.0
COc1cccc(/C=C/C(=O)OCC(=O)NCCC2=CCCCC2)c1	.	46.5	.	.	.	.	31.3
O=C(COC(=O)/C=C/c1ccc(S(=O)(=O)N2CCOCC2)cc1)Nc1ccccc1F	.	59.5	.	.	.	.	42.1
C[C@H](CO)N1C[C@H](C)[C@@H](CN(C)C(=O)C2CC2)OCc2cnnn2CCCC1=O	/	/	/	.	.	/	/
COc1cccc(NC(=O)CN2C(=O)NC(CCc3ccccc3)C2=O)c1 (centres undefined)	.	.	.	.	.	.	/
O=C1c2ccccc2C(=O)N1CCC1(O)C(c2ccccc2)=Nc2ccccc21 (centres undefined)	.	.	.	.	.	/	/
Cc1ccc(C(=O)OCC(=O)NCc2cccs2)cc1C	.	54	.	.	.	.	51
C=CCn1c(C)cc(C(=O)COC(=O)c2ccc3c(c2)NC(=O)CS3)c1C	.	41	.	.	.	.	.
NC(=O)c1ccc(NC(=O)COC(=O)CCC2CCCC2)cc1	/	/	/	.	.	/	/
COc1ccc(/C=C/C(=O)OCC(=O)Nc2c(C)cccc2C)cc1	.	63.2	.	.	.	.	65.2
CCN(CC)S(=O)(=O)c1ccc(O)c(NC(=O)CN2CCc3ccccc3C2)c1	.	56	.	.	.	.	56
COc1ccc(CCNC(=O)C2CCN(S(=O)(=O)c3ccc(SC)cc3)CC2)cc1	.	.	.	.	.	.	/
COc1cccc(NC(=O)CCC2CCN(C(=O)c3sccc3C)CC2)c1	.	.	.	.	.	.	/
O=C(NCCc1ccc(Cl)cc1)C1CC(=O)N(C2CCCC2)C1 (centres undefined)	.	103.8	.	.	.	.	.
Cc1cccc(C(=O)Nc2sc(C)c(-c3ccccc3)c2C#N)c1	.	47.2	.	.	.	.	.
Cc1ccccc1C(=O)NC1CC2CCCC(C1)N2Cc1ccc(Cl)cc1 (centres undefined)	.	.	.	.	.	.	/
COc1cc(C(=O)OCC(=O)c2c[nH]c3ccccc23)ccc1OCC(=O)N1CCOCC1	.	33.6	.	.	.	.	.
O=C(COC(=O)C1C2CC3OC(=O)C1C3C2)Nc1ccc(F)cc1 (centres undefined)	.	78	.	.	.	.	69
CCOc1ccc(C(=O)OCC(=O)NC2CCCC2)cc1OCC	.	84.5	.	.	.	.	82.1
O=C(COC(=O)/C=C/c1ccc(OC(F)F)cc1)NCc1cccs1	.	46	.	.	.	.	41
CC(OC(=O)Cc1c[nH]c2ccccc12)C(=O)Nc1ccccc1[N+](=O)[O-] (centres undefined)	.	.	.	.	.	.	/
O=C(OCC(=O)N1CCCC1)c1cccc(Br)c1	.	.	.	.	.	.	/
COc1ccc2c(c1)c(=O)oc1cc(OC(C(=O)O)c3ccccc3)ccc12 (centres undefined)	.	.	.	.	.	.	/
O=C1C=C(Nc2ccc(Cl)cc2Cl)CC(c2ccco2)C1 (centres undefined)	.	45	.	.	.	.	37
NC(=S)N/N=C/c1ccc(-c2cccc([N+](=O)[O-])c2)o1	.	.	.	.	.	.	/
SMILES	PAFAH1B3 inh	PAFAH2 FP inh	PAFAH1B2 FP inh	ASAP1 GAP inh	ARFGAP1 inhibitor	pPAFAH inh	PAFAH2 FP conf
O=C(COC(=O)/C=C/c1cccs1)Nc1cccc(S(=O)(=O)N2CCCC2)c1	.	64.3	.	.	.	.	57.2
CN(C)c1ccc(C(=O)OCC(=O)N2CCCCCC2)cc1	.	56.8	.	.	.	.	54.8
CC(C)n1c(=O)c2ccccc2n1Cc1cn(Cc2cccs2)nn1	/	/	/	.	.	/	/
COc1ccc(CCNC(=O)COC(=O)c2ccc(N3CCCC3=O)cc2)cc1	.	55.6	.	.	.	.	39.7
CCOc1ccc(Cl)cc1-c1cc(C(=O)NCCc2ccncc2)[nH]n1	/	/	/	.	.	/	/
CC1(C(=O)NS(=O)(=O)C2CC2)CCCN(C(=O)c2ccccc2OC(F)(F)F)C1 (centres undefined)	/	/	/	.	.	/	/
COc1cc2c(cc1OC)-c1cc(OCc3cccnc3)nc(=O)n1CC2	.	61.3	.	.	.	/	53.8
